Data reported in article PMC2899701 (Lipids, 2009).
≈ marks a conversion by molar mass, not a printed value. Where two headings read alike, the source gives them in different places.

Tests used:
[1] = tested on: L. donovani promastigotes; assay type: cell-based, Leishmania donovani (MHOM/ET67/L82 strain); conditions: for Therapeutic index IC50/EC50: IC50 murine macrophages / EC50 L. donovani promastigotes; for EC50: 48 h, read-out: L. donovani promastigotes EC50; for L. donovani promastigotes EC50: 48 h incubation, fatty acids in DMSO 0.6 to 25 μg/ml; for Effectiveness towards L. donovani (in words): promastigotes
Outline: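 L. donovani MHOM/ET67/L82 promastigotes propagated in defined medium 199 with 10% heat-inactivated FCS, penicillin (50 U/ml) and streptomycin (50 µg/ml). Cultures given test fatty acids in DMSO over 0.6 to 25 µg/ml for 48 h. Cell population counted by Coulter counter; IC50/EC50 derived from the concentration series.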

[2] = tested on: Murine macrophages (RAW 264.7); assay: Toxicity to murine macrophages; assay type: cell-based; conditions: for IC50: RAW264.7, 48 h, read-out: Murine macrophages IC50; for Murine macrophages IC50: RAW 264.7, 48 h incubation, alamarBlue
Outline: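 RAW 264.7 murine macrophages grown at 37 °C in RPMI 1640 with 10% FCS, penicillin (50 U/ml) and streptomycin (50 µg/ml). Cells exposed 48 h to a range of test compound concentrations (0.3 to 100 µg/ml, DMSO vehicle). Viability read with alamarBlue dye per manufacturer's protocol; IC50 derived from concentration series.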

[3] = target: leishmania DNA topoisomerase IB (LdTopIB) (Leishmania donovani, UniProt A0A3Q8IHS4+Q8WQM6); assay: DNA relaxation assay with recombinant LdTopIB; assay type: biochemical; conditions: concentrations as high as 1mM (gel not shown)
[4] = tested on: L. donovani promastigotes; conditions: cited from earlier work
[5] = tested on: L. donovani promastigotes; conditions: at levels of 100 μg/mL; cited from earlier work

## CCCCCCCCCCC#CCCCCC(=O)O [Compound 1a, 6-Heptadecynoic acid]
[1]
  Therapeutic index IC50/EC50: 0.85
[1]; Leishmania donovani
  EC50: 6.67 ± 1.42 µg/mL (≈ 25 µM)
[2]; Mus musculus
  IC50: 5.66 ± 0.92 µg/mL (≈ 21.2 µM)

## CCCCCCCCCCCCCC#CCCCCC(=O)O [Compound 1b, 6-Icosynoic acid]
[1]
  Therapeutic index IC50/EC50: 4.82
[1]; Leishmania donovani
  EC50: 1.11 ± 0.28 µg/mL (≈ 3.6 µM)
[2]; Mus musculus
  IC50: 5.35 ± 2.14 µg/mL (≈ 17.3 µM)

## CCCCCCCCCC/C=C\CCCCC(=O)O [Compound 6a, (6Z)-Heptadecenoic acid]
[1]
  L. donovani promastigotes EC50: > 25 µg/mL
[2]
  Murine macrophages IC50: 11.86 ± 1.63 µg/mL

## CCCCCCCCCCCCC/C=C\CCCCC(=O)O [Compound 6b, (6Z)-Icosenoic acid]
[1]
  L. donovani promastigotes EC50: 5.67 ± 1.07 µg/mL
  Therapeutic index IC50/EC50: 4.97
[1]; listed as (6Z)-icosenoic acid
  L. donovani promastigotes EC50: 5 to 6 µg/mL
[2]
  Murine macrophages IC50: 28.20 ± 7.54 µg/mL

## CCCCCCCCCCCCCCCCC(=O)O [Heptadecanoic (17:0), n-heptadecanoic acid]
[1]
  L. donovani promastigotes EC50: > 25 µg/mL
  Effectiveness towards L. donovani (in words): not effective
[2]
  Murine macrophages IC50: 14.18 ± 7.48 µg/mL
[3]
  Inhibition of the LdTOPIB enzyme (in words): did not inhibit the enzyme

## CCCCCCCCCCCCCCCCCCCC(=O)O [Icosanoic (20:0), n-icosanoic acid]
[1]
  L. donovani promastigotes EC50: > 25 µg/mL
  Effectiveness towards L. donovani (in words): not effective
[2]
  Murine macrophages IC50: 21.93 ± 2.61 µg/mL
[3]
  Inhibition of the LdTOPIB enzyme (in words): did not inhibit the enzyme

## CCCCCCCCCCCCCCCCOP(=O)([O-])OCC[N+](C)(C)C [miltefosine]
[1]; Leishmania donovani, read-out: IC50 against L. donovani
  IC50: 790 nM
[2]; Mus musculus, RAW264.7, read-out: EC50 against murine macrophages
  EC50: 1950 nM

## CCCCCCCCCC(=O)O [n-Decanoic acid]
[4]
  MIC against L. donovani promastigotes: 1390 µM (≈ 239 µg/mL)
[5]
  Inhibition of the motility of L. donovani promastigotes (in words): inhibited the motility

## CCCCCCCCCCCC(=O)O [n-dodecanoic, n-dodecanoic acid]
[5]
  Inhibition of the motility of L. donovani promastigotes (in words): inhibited the motility

## CCCCCCCCCCCCCCCC(=O)O [n-hexadecanoic acids, n-hexadecanoic acid]
[5]
  Inhibition of the motility of L. donovani promastigotes (in words): inhibited the motility

## CCCCCCCCCCCCCCCCCC(=O)O [octadecanoic acid]
[4]
  MIC against L. donovani promastigotes: 180 µM (≈ 51.2 µg/mL)

## CCCCCCCC/C=C\CCCCCCCC(=O)O [oleic acid]
[4]
  MIC against L. donovani promastigotes: 90 µM (≈ 25.4 µg/mL)
[5]
  Inhibition of the motility of L. donovani promastigotes (in words): had no effect
